Experimental data taken from ChEMBL document CHEMBL1649395, “Synthesis and antibacterial activity of novel ketolides with 11,12-sulfur contained aryl alkyl side chains” (2011).
Values after ≈ are worked out from the molar mass of the structure shown.

Columns and labels:
Format in all cases: functional
Streptococcus pneumoniae [1] = assay: Antibacterial activity against erythromycin-susceptible Streptococcus pneumoniae 07H252 by broth microdilution method
In short: (§1)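 Strains were ATCC reference strains or clinical isolates from China's national antimicrobial resistance surveillance network (MOHNARIN). In vitro activity was measured by broth microdilution following NCCLS recommendations. Results are reported as minimum inhibitory concentration (MIC) in mg/L.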

Staphylococcus aureus [2] = assay: Antibacterial activity against methicillin-susceptible Staphylococcus aureus ATCC 29213 by broth microdilution method; in short: as §1
Staphylococcus aureus [3] = assay: Antibacterial activity against methicillin-susceptible Staphylococcus aureus ANS46 by broth microdilution method; in short: as §1
[4] = system: Staphylococcus epidermidis; assay: Antibacterial activity against methicillin-susceptible Staphylococcus epidermidis 07C134 by broth microdilution method
In short: (§2)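 Clinical isolates were supplied by China's Ministry of Health National Antimicrobial Resistance Investigation Net (MOHNARIN). Activity was reported as minimum inhibitory concentration (MIC), determined by broth microdilution following NCCLS recommendations.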

[5] = system: Staphylococcus epidermidis; assay: Antibacterial activity against methicillin-susceptible Staphylococcus epidermidis 07T202 by broth microdilution method; in short: as §1
[6] = system: Staphylococcus epidermidis; assay: Antibacterial activity against methicillin-resistant Staphylococcus epidermidis 07R066 by broth microdilution method; in short: as §2
[7] = system: Staphylococcus epidermidis; assay: Antibacterial activity against methicillin-resistant Staphylococcus epidermidis 07A066 by broth microdilution method; in short: as §2
Streptococcus pyogenes [8] = assay: Antibacterial activity against erythromycin-susceptible Streptococcus pyogenes 07U084 by broth microdilution method; in short: as §1
Streptococcus pyogenes [9] = assay: Antibacterial activity against erythromycin-susceptible Streptococcus pyogenes 07U086 by broth microdilution method; in short: as §1
Streptococcus pyogenes [10] = assay: Antibacterial activity against erythromycin-resistant Streptococcus pyogenes 03-233 by broth microdilution method; in short: as §2
Streptococcus pyogenes [11] = assay: Antibacterial activity against erythromycin-resistant Streptococcus pyogenes 01-533 by broth microdilution method; in short: as §2
Streptococcus pneumoniae [12] = assay: Antibacterial activity against erythromycin-susceptible Streptococcus pneumoniae ATCC 49619 by broth microdilution method; in short: as §1
Streptococcus pneumoniae [13] = assay: Antibacterial activity against erythromycin-resistant Streptococcus pneumoniae 07D201 by broth microdilution method; in short: as §2
Streptococcus pneumoniae [14] = assay: Antibacterial activity against erythromycin-resistant Streptococcus pneumoniae 07P390 by broth microdilution method; in short: as §2
Haemophilus influenzae [15] = assay: Antibacterial activity against erythromycin-susceptible Haemophilus influenzae ATCC 49247 by broth microdilution method; in short: as §1
Haemophilus influenzae [16] = assay: Antibacterial activity against erythromycin-susceptible Haemophilus influenzae 07O114 by broth microdilution method; in short: as §1
Haemophilus influenzae [17] = assay: Antibacterial activity against erythromycin-susceptible Haemophilus influenzae 07O339 by broth microdilution method; in short: as §1
Haemophilus influenzae [18] = assay: Antibacterial activity against erythromycin-susceptible Haemophilus influenzae 07O394 by broth microdilution method; in short: as §1

Compound | MIC (Streptococcus pneumoniae [1]) [µg/mL] | MIC (Staphylococcus aureus [2]) [µg/mL] | MIC (Staphylococcus aureus [3]) [µg/mL] | MIC [4] [µg/mL] | MIC [5] [µg/mL] | MIC [6] [µg/mL] | MIC [7] [µg/mL] | MIC (Streptococcus pyogenes [8]) [µg/mL] | MIC (Streptococcus pyogenes [9]) [µg/mL] | MIC (Streptococcus pyogenes [10]) [µg/mL] | MIC (Streptococcus pyogenes [11]) [µg/mL] | MIC (Streptococcus pneumoniae [12]) [µg/mL] | MIC (Streptococcus pneumoniae [13]) [µg/mL] | MIC (Streptococcus pneumoniae [14]) [µg/mL] | MIC (Haemophilus influenzae [15]) [µg/mL] | MIC (Haemophilus influenzae [16]) [µg/mL] | MIC (Haemophilus influenzae [17]) [µg/mL] | MIC (Haemophilus influenzae [18]) [µg/mL]
CC[C@H]1OC(=O)[C@H](C)C(=O)[C@H](C)[C@@H](O[C@@H]2O[C@H](C)C[C@H](N(C)C)[C@H]2O)[C@@](C)(OC)C[C@@H](C)C(=O)[C@H](C)[C@H]2N(CCCSc3nc(-c4ccccc4)cs3)C(=O)O[C@]12C | 0.5 (≈ 0.591 µM) | 0.5 (≈ 0.591 µM) | 32 (≈ 37.8 µM) | 0.5 (≈ 0.591 µM) | 32 (≈ 37.8 µM) | 0.5 (≈ 0.591 µM) | 0.5 (≈ 0.591 µM) | 0.25 (≈ 0.295 µM) | 0.25 (≈ 0.295 µM) | 32 (≈ 37.8 µM) | 1 (≈ 1.18 µM) | 0.25 (≈ 0.295 µM) | 8 (≈ 9.45 µM) | 0.25 (≈ 0.295 µM) | 16 (≈ 18.9 µM) | 32 (≈ 37.8 µM) | 32 (≈ 37.8 µM) | 32 (≈ 37.8 µM)
CC[C@H]1OC(=O)[C@H](C)[C@@H](O[C@H]2C[C@@](C)(OC)[C@@H](O)[C@H](C)O2)[C@H](C)[C@@H](O[C@@H]2O[C@H](C)C[C@H](N(C)C)[C@H]2O)[C@](C)(OC)C[C@@H](C)C(=O)[C@H](C)[C@@H](O)[C@]1(C)O [CLARITHROMYCIN] | 0.062 (≈ 0.0829 µM) | 0.25 (≈ 0.334 µM) | > 32 | 0.25 (≈ 0.334 µM) | > 32 | 0.125 (≈ 0.167 µM) | 8 (≈ 10.7 µM) | 0.031 (≈ 0.0414 µM) | 0.031 (≈ 0.0414 µM) | > 32 | 2 (≈ 2.67 µM) | 0.031 (≈ 0.0414 µM) | > 32 | 2 (≈ 2.67 µM) | 4 (≈ 5.35 µM) | 4 (≈ 5.35 µM) | 8 (≈ 10.7 µM) | 8 (≈ 10.7 µM)
CC[C@H]1OC(=O)[C@H](C)C(=O)[C@H](C)[C@@H](O[C@@H]2O[C@H](C)C[C@H](N(C)C)[C@H]2O)[C@@](C)(OC)C[C@@H](C)C(=O)/C(C)=C/[C@]1(C)OC(=O)NCCCSc1ncnc2[nH]ncc12 | 8 (≈ 9.94 µM) | 0.5 (≈ 0.621 µM) | > 16 | 0.5 (≈ 0.621 µM) | > 16 | 0.5 (≈ 0.621 µM) | 0.5 (≈ 0.621 µM) | 0.25 (≈ 0.311 µM) | 0.25 (≈ 0.311 µM) | > 16 | 8 (≈ 9.94 µM) | 0.5 (≈ 0.621 µM) | > 16 | 16 (≈ 19.9 µM) | > 16 | > 16 | > 16 | > 16
CC[C@H]1OC(=O)[C@H](C)C(=O)[C@H](C)[C@@H](O[C@@H]2O[C@H](C)C[C@H](N(C)C)[C@H]2O)[C@@](C)(OC)C[C@@H](C)C(=O)[C@H](C)[C@H]2N(CCCSc3nc(-c4ccccc4)c(-c4ccccc4)o3)C(=O)O[C@]12C |  | 4 (≈ 4.41 µM) | > 16 | 4 (≈ 4.41 µM) | > 16 | 4 (≈ 4.41 µM) | 2 (≈ 2.21 µM) | 0.5 (≈ 0.552 µM) | 0.5 (≈ 0.552 µM) |  |  | 1 (≈ 1.1 µM) |  |  | > 16 | > 16 | > 16 | > 16
CC[C@H]1OC(=O)[C@H](C)C(=O)[C@H](C)[C@@H](O[C@@H]2O[C@H](C)C[C@H](N(C)C)[C@H]2O)[C@@](C)(OC)C[C@@H](C)C(=O)[C@H](C)[C@H]2N(CCCSc3ccoc3C)C(=O)O[C@]12C | 1 (≈ 1.3 µM) | 0.25 (≈ 0.326 µM) | > 16 | 0.25 (≈ 0.326 µM) | > 16 | 0.25 (≈ 0.326 µM) | 0.25 (≈ 0.326 µM) | 0.125 (≈ 0.163 µM) | 0.125 (≈ 0.163 µM) | > 16 | 0.5 (≈ 0.652 µM) | 0.031 (≈ 0.0404 µM) | > 16 | 0.25 (≈ 0.326 µM) | 16 (≈ 20.9 µM) | 8 (≈ 10.4 µM) | 16 (≈ 20.9 µM) | 16 (≈ 20.9 µM)
CC[C@H]1OC(=O)[C@H](C)C(=O)[C@H](C)[C@@H](O[C@@H]2O[C@H](C)C[C@H](N(C)C)[C@H]2O)[C@](C)(OC)C[C@@H](C)C(=O)[C@H](C)[C@H]2N(CCCCn3cnc(-c4cccnc4)c3)C(=O)O[C@]12C [TELITHROMYCIN] | 0.062 (≈ 0.0764 µM) | 0.125 (≈ 0.154 µM) | > 16 | 0.125 (≈ 0.154 µM) | > 16 | 0.125 (≈ 0.154 µM) | 0.125 (≈ 0.154 µM) | 0.062 (≈ 0.0764 µM) | 0.062 (≈ 0.0764 µM) | 2 (≈ 2.46 µM) | 0.25 (≈ 0.308 µM) | 0.031 (≈ 0.0382 µM) | 1 (≈ 1.23 µM) | 0.031 (≈ 0.0382 µM) | 4 (≈ 4.93 µM) | 4 (≈ 4.93 µM) | 4 (≈ 4.93 µM) | 4 (≈ 4.93 µM)
CC[C@H]1OC(=O)[C@H](C)C(=O)[C@H](C)[C@@H](O[C@@H]2O[C@H](C)C[C@H](N(C)C)[C@H]2O)[C@@](C)(OC)C[C@@H](C)C(=O)[C@H](C)[C@H]2N(CCCSc3nnc(C)s3)C(=O)O[C@]12C | ≤ 0.016 | 0.25 (≈ 0.318 µM) | > 32 | 0.125 (≈ 0.159 µM) | > 32 | 2 (≈ 2.55 µM) | 0.125 (≈ 0.159 µM) | ≤ 0.016 | 0.031 (≈ 0.0395 µM) | > 32 | 1 (≈ 1.27 µM) | ≤ 0.016 | 16 (≈ 20.4 µM) | 0.125 (≈ 0.159 µM) | 2 (≈ 2.55 µM) | 2 (≈ 2.55 µM) | 2 (≈ 2.55 µM) | 2 (≈ 2.55 µM)
